# Assay outcomes: PubChem, Johns Hopkins Ion Channel Center
# Hits are enriched below; roughly 3.5% of the tested compounds scored in any of these assays.
# MrgX1 PAM: allosterically activates human MrgX1 receptor signaling | AID 588675 | Q96LB2 | B-score at 10 µM | hit rate 0.63% among 310,000 | MrgX1-HEK293, Fluo-4 calcium flux, FDSS; active compounds read high;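 active = plate-corrected calcium response at least 3 library SD above typical, normal starting fluorescence, not activating the receptor alone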;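 also: compound read alongside a low EC10 to EC30 dose of BAM8-22 agonist; peak minus trough fluorescence over baseline measured at the second addition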
# Target sequence (Q96LB2 whole entry, looked up): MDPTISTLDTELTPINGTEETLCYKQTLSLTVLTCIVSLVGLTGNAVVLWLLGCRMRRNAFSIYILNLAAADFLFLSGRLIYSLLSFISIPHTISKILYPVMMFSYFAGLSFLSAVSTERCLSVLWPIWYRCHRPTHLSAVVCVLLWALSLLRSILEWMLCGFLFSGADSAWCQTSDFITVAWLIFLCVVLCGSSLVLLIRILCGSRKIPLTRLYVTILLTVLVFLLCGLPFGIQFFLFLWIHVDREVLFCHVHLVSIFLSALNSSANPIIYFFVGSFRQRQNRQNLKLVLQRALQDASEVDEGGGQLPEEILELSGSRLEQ
# MrgX1 ag: activates human MrgX1 receptor signaling; Q96LB2; MrgX1-HEK293 cells, Fluo-4 calcium fluorescence, agonist mode; active compounds read high; B-score at 10 µM; hit rate 0.44% among 310,000; AID 588627;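 active = calcium response B-score plate-corrected fluorescence ratio at least 3 library SD, with starting fluorescence B-score inside 5 SD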
#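 Material: MrgX1-expressing HEK293 cells / Dosing: compound as first of three additions / Incubation: overnight seeding, then 1 h dark dye loading / Signal: Fluo-4 NW calcium fluorescence / Evaluation: B-scored fluorescence response ratio / Benchmarks: positive and negative control wells on each plate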
# RGS4 act: RGS4 potentiation or activation | hit rate 0.92% among 310,000 | B-score at 10 µM | HEK293 M3R/inducible RGS4, carbachol calcium flux Fluo4; active compounds read low;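 active = B-score of the integrated calcium signal more than 4 SD below the library mean, with starting fluorescence not abnormally high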;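 also: negative B-score means reduced calcium response which marks RGS4 activation or potentiation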
#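 Test system: HEK293 cells with stable M3R and inducible RGS4; also added: carbachol at ECmax as muscarinic agonist stimulus; schedule: dye loading 30 min 37 °C, buffer rest 30 min RT; technique: kinetic calcium fluorescence imaging with Fluo4-AM dye, 2 µM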
# RGS4 inh: human RGS4 inhibition; P49798; HEK293 M3R/RGS4 inducible, Fluo-4 calcium flux; active compounds read high; triggered by carbachol at its EC20; B-score at 10 µM; hit rate 0.45% among 310,000; AID 463165;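 active = B-score, a plate-corrected calcium signal, over three deviations above library mean, with baseline fluorescence within five deviations of library mean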;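 also: RGS4 expression induced by doxycycline in cells with stable M3 receptor; B-score is computed from the integrated fluorescence ratio over baseline after carbachol; higher B-score means a larger calcium signal and so more RGS4 inhibition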
# Target sequence (P49798 whole entry, looked up): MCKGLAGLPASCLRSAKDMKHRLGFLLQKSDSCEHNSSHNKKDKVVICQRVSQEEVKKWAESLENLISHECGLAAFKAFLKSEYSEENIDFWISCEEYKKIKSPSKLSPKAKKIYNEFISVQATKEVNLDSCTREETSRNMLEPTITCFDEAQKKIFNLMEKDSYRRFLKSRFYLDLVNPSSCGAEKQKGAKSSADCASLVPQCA
# MrgX1 antag: antagonists of human MrgX1 receptor | Q96LB2 | MRGX1-HEK293 calcium flux, Fluo-4, BAM8-22 antagonism; active compounds read low | hit rate 1.3% among 310,000 | B-score at 10 µM;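 active = calcium-response B-score plate-corrected more than 3 library SD below zero, starting fluorescence within 5 deviations, no agonist response on first addition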;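 also: peak minus trough fluorescence over baseline after final BAM8-22 challenge near maximal dose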
# RGS4 block valid: validation of RGS4 inhibitors; shares compounds with RGS4 inh; HEK293 M3R/RGS4, carbachol calcium Fluo-4 fluorescence; carbachol added at its EC20; 0 = buffer wells, 100 = carbachol control; calcium response, % at 10 µM; hit rate 65% among 1,700; AID 492999;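 active = duplicate-averaged calcium response above the buffer-only control mean plus 5 SD of those controls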;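 also: integrated fluorescence ratio F max minus min over baseline F0; higher response in RGS4-induced cells means RGS4 inhibition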
# M3R Ca ctr: checks RGS4 inhibitor effects in non-induced HEK293 M3R cells; shares compounds with RGS4 inh; carbachol calcium Fluo-4; submaximal (EC20) carbachol stimulus; buffer wells 0%, carbachol control wells 100%; activity (percent), % at 10 µM; hit rate 20% among 1,900; call rule not given here;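 also: RGS4 induction absent so cells express M3R without RGS4; higher means more calcium signal and flags a non-specific hit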
# M3R basal Ca ctr: second RGS4 inhibitor counter-screen in uninduced cells lacking carbachol; shares compounds with RGS4 inh; hit rate 22% among 1,900; calcium response (agonist-mode artifact), % at 10 µM; HEK293 M3R/RGS4 non-induced, Fluo-4 calcium, no carbachol; normalised: buffer wells 0%, carbachol wells 100%;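 active = duplicate-averaged calcium rise in uninduced cells above buffer wells' mean plus 5 SD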
# Hits are given with their value; . = inactive; / = no result given.
SMILES,MrgX1 PAM,MrgX1 ag,RGS4 act,RGS4 inh,MrgX1 antag,RGS4 block valid,M3R Ca ctr,M3R basal Ca ctr
COc1nc(Nc2cccc(C)c2)nc(N2CCCCC2)n1,.,.,.,.,.,.,.,.
Cc1cc(C)c2oc(=O)cc(CN3CCCCC3)c2c1,.,.,.,.,.,/,/,/
CC(C)Sc1cc(N2CCCC2)nc(-c2ccc(F)cc2)n1,.,.,.,9.2,.,26%,.,.
Oc1ccc(C[C@@H]2CNC(=S)N2CCCCC2CCCCC2)cc1,.,.,.,5.3,.,18%,.,.
CCn1ncc(/C=N\NC(=O)c2ccc3c(c2)c(C)c(C)n3Cc2ccccc2)c1C,.,.,.,.,.,/,/,/
O=C(CN1C(=O)S/C(=C\C=C\c2ccccc2)C1=O)N1CCOCC1,.,.,.,8.54,.,9.5%,.,.
COC(=O)c1ccc(COc2ccccc2/C=C(\C#N)C(=O)Nc2c(C)cc(C)cc2C)cc1,.,.,.,.,.,.,.,.
COc1ccc2[nH]cc(CCNC(=O)COc3ccc4ccc(=O)oc4c3)c2c1,.,.,.,.,.,/,/,/
CCOC(=O)/C(=C/c1ccc(OC(=O)c2ccncc2)cc1)C(C)=O,.,29,.,7.6,.,28%,42%,16%
COc1ccc(C(=O)/C=C2/C(=O)Nc3ccccc32)cc1,.,.,.,7,.,16.5%,.,.
COc1ccc(NC(=O)C2CCCN(S(C)(=O)=O)C2)cc1Cl (configuration not stated),.,.,.,.,.,/,/,/
CCSc1nnc2n(-c3ccc(OC)cc3)c(=O)c3c4c(sc3n12)CCCC4,.,.,.,.,.,/,/,/
O=C(CN(c1ccccc1)S(=O)(=O)c1ccc(F)cc1)NC1CCCCCC1,.,.,.,.,.,/,/,/
Cc1ccccc1C(=O)Nc1cccc(NC(=S)NC(=O)c2cccs2)c1,.,.,.,.,.,/,/,/
Cc1ccc(CNC(=O)Cc2ccc(-n3cccc3)cc2)cc1,.,.,.,.,.,/,/,/
Cc1ccc(/C=C2/NC(=O)N(Cc3ccccc3)C2=O)o1,.,.,.,5,.,.,.,36%
Oc1ccc(Nc2nc(-c3ccc(O)cc3)cs2)cc1,.,.,.,.,.,.,.,.
CSc1n[nH]c2nc3c(c(=O)n12)C1(CCCCC1)Cc1ccccc1-3,.,.,.,4.7,.,12%,.,.
COc1ccccc1C(=O)NCC(=O)OCC(=O)Nc1ccc2[nH]c(=O)[nH]c2c1,.,.,.,.,.,/,/,/
O=S(=O)(c1cccs1)N1CCN(c2ccc(O)cc2)CC1,.,.,.,.,.,/,/,/
COC(=O)c1nn(C23CC4CC(CC(C4)C2)C3)c2c1C(=O)N(c1ccc(F)cc1)C2=O,.,.,.,.,.,.,.,.
Cc1cccc(NC(=S)NNC(=O)c2csc3c2CCC(C)C3)c1 (configuration not stated),.,.,.,6.1,.,16%,.,.
Clc1ccc(C2=Nn3c(nnc3-c3n[nH]c4c3CCC4)SC2)cc1,.,.,.,.,.,.,.,.
CCCCOc1ccc(/C=c2\sc3ncnn3c2=O)cc1,.,.,.,.,.,.,.,.
COc1ccc2c(CC(=O)N[C@@H](Cc3ccccc3)C(=O)O)cc(=O)oc2c1,.,.,.,.,.,/,/,/
SMILES,MrgX1 PAM,MrgX1 ag,RGS4 act,RGS4 inh,MrgX1 antag,RGS4 block valid,M3R Ca ctr,M3R basal Ca ctr
O=S(=O)(Nc1ccc(N=Nc2ccc(O)c3ccccc23)cc1)c1ccccc1,.,.,.,4.7,.,5.5%,.,.
CCN(CC)S(=O)(=O)c1cccc(C(=O)OCC(=O)NC(C)c2ccccc2)c1 (configuration not stated),.,.,.,.,.,/,/,/
CCOC(=O)c1c(Cc2ccccc2)c[nH]c1C,.,.,.,.,.,/,/,/
Cc1ccc(SCc2[nH]nc3c2C2(C(=O)Nc4ccc(F)cc42)C(C#N)=C(N)O3)cc1 (configuration not stated),.,.,.,.,.,/,.,.
O=C(O)c1ccc(/C=C2\COc3ccccc3C2=O)cc1,.,.,.,31,.,45%,.,.
CC(C)(C)c1ccc(-c2nc(NCc3cccnc3)c3ccccc3n2)cc1,.,.,.,8.63,.,18.0%,.,.
CCCCn1c(SCC(=O)NCc2ccccc2)nc2ccc(N3CCOCC3)cc2c1=O,.,.,.,.,.,.,.,.
COCCNC(=S)N(CCO)Cc1cc2cc3c(cc2[nH]c1=O)OCCO3,.,.,.,.,.,.,.,.
CCC(C)Oc1ccc(/C=C/c2[nH]c(=O)[nH]c(=O)c2[N+](=O)[O-])cc1OC (configuration not stated),.,.,.,5.56,.,10.0%,.,76.5%
Cc1onc(-c2c(Cl)cccc2Cl)c1C(=O)NC1CCCCC1,.,.,.,.,.,/,/,/
O=C(NCc1ccccc1Cl)c1ccc(S(=O)(=O)Nc2cccc(C(F)(F)F)c2)cc1,.,.,.,.,.,/,/,/
CCOc1ccc(-c2c(C(=O)N/N=C/c3ccc(O)cc3)nnn2-c2nonc2N)cc1,.,.,.,.,.,/,/,/
Cc1cc(C(=O)Nc2sc(C)c(C)c2C#N)c(C)o1,.,.,.,7.46,.,12.0%,.,10.5%
CCC(CC)NC(=O)COC(=O)CCC(=O)c1ccc(Cl)cc1,.,.,.,.,.,/,/,/
COc1ccc2cc(-c3[nH]ncc3CN3CCCN(c4ccccc4)CC3)ccc2c1,.,.,.,5.5,.,20%,40%,.
Cc1sc(NC(=O)c2cc(-c3ccccc3)nc3ccccc23)c(C(N)=O)c1C,.,.,.,.,.,/,.,.
Cc1nc(SCC(=O)Nc2ccc3c(c2)OCO3)c(C#N)c2c1CCCC2,.,.,.,.,.,/,/,/
COc1ccc(N2CCN(C(=O)C3CCC(Cn4c(=S)[nH]c5ccccc5c4=O)CC3)CC2)cc1 (configuration not stated),.,.,.,.,.,/,.,.
Nc1nn2cc(-c3ccccc3)nc2c2ccccc12,.,.,.,.,.,/,.,.
COC(=O)Nc1ccc(=O)n(Cc2c(Cl)cccc2Cl)c1,.,.,.,.,.,/,.,.
CCOc1cc(/C=C2/C(=O)ON=C2C)ccc1OCc1ccccc1F,.,.,-7,9.4,.,.,.,94%
COc1cc(/C=C2\C(=O)ON=C2c2ccccc2)cc(OC)c1OC,.,.,.,.,.,/,/,/
O=C(CC(SCCO)c1ccc([N+](=O)[O-])cc1)c1ccco1 (configuration not stated),.,.,.,5.44,.,11.0%,.,.
Cc1c(NC(=O)c2cc(-n3cnnc3)ccc2Cl)cccc1-c1nc2ccccc2s1,.,.,.,.,.,/,/,/
Cc1ccc2c(c1)c(C1=c3ccccc3=NC1=O)c(O)n2C,.,.,.,.,.,/,/,/
Cc1cccc(C2c3[nH]c4ccccc4c3CCN2C(=O)Cc2n[nH]c(C)n2)n1 (configuration not stated),.,.,.,.,.,/,.,.
COC(=O)c1ccc(COc2ccccc2/C=C(\C#N)C(=O)Nc2ccc(C)cc2C)cc1,.,.,.,.,.,.,.,.
O=C(CSc1nnc(NC(=O)c2ccco2)s1)Nc1ccc2c(c1)OCCO2,.,.,.,.,.,/,/,/
